Measurements from ChEMBL document CHEMBL1154414, “In vitro and in vivo activities of T-705 against arenavirus and bunyavirus infections” (Antimicrob Agents Chemother, 2007).
Active and inactive are the calls of the source. The rule behind the calls is not given here.

What was measured:
Pichinde virus [1] = assay: Antiviral activity against Pichinde virus An 4763 infected Syrian golden hamster assessed as inhibition of liver damage at 40 mg/kg, po twice daily for 7 days administered 4 hrs before viral-challenge measured on day 7 of viral infection; type: functional, organism-based; parameters: dose 40 mg/kg
Procedure, shortened: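 Hamsters were challenged intraperitoneally (bilateral, 65 PFU) and dosed twice daily by oral gavage in 0.4% CMC. On day 7, five animals per group were sacrificed. Livers were scored 0-4 for hepatic icterus (0 normal, 4 maximal yellow coloration), and serum ALT was measured by kinetic assay.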

Pichinde virus [2] = assay: Antiviral activity against Pichinde virus An 4763 infected Syrian golden hamster assessed as mean day of death at 20 mg/kg, po twice daily for 7 days administered 24 hrs post viral-challenge; type: functional
Procedure, shortened: (§1)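 Groups of 15 hamsters (placebo 25-30) were challenged intraperitoneally (bilateral, 65 PFU) and dosed twice daily by oral gavage in 0.4% CMC for 5 to 7 days.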

Punta Toro virus [3] = assay: Antiviral activity against 50 PFU Punta Toro virus Adames infected C57BL/6 mouse assessed as animals with detectable virus level in serum at 30 mg/kg, po twice daily administered 24 hrs post viral challenge measured on day 3 of viral infection; type: functional
Procedure, shortened: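 T-705 was suspended in 0.4% carboxymethylcellulose and given by oral gavage twice daily. Mice were infected subcutaneously with PTV. Five mice per group (10 placebo) were sacrificed on day 3 or 4. Liver homogenate or serum was serially diluted onto triplicate LLC-MK2 monolayers, and CPE was read at 6–8 days. The detection limit was 2.8 log10 CCID50 per 0.1 g liver or 0.1 ml serum.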

Punta Toro virus [4] = assay: Antiviral activity against 5000 PFU Punta Toro virus Adames infected C57BL/6 mouse assessed as mean serum ALT levels at 10 mg/kg, po twice daily administered 24 hrs post viral challenge measured on day 3 of viral infection; type: functional
Procedure, shortened: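 C57BL/6 mice received subcutaneous PTV, then oral gavage twice daily for 5–7 days. T-705 was given in 0.4% CMC and ribavirin in saline. Five mice per group (10 placebo) were killed on day 3 or 4, and serum was collected. ALT activity was measured by kinetic assay. Three sham-infected mice set baselines.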

Pichinde virus [5] = assay: Antiviral activity against Pichinde virus An 4763 infected Syrian golden hamster assessed as mean day of death at 20 mg/kg, po twice daily for 7 days administered 72 hrs post viral-challenge measured on day 7 of viral infection; type: functional; procedure, shortened: as §1
Pichinde virus [6] = assay: Antiviral activity against Pichinde virus An 4763 infected Syrian golden hamster assessed as mean viral titer per 0.1 g of liver at 50 mg/kg, po twice daily for 7 days administered 72 hrs post viral-challenge measured on day 7 of viral infection; type: functional
Procedure, shortened: (§2)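 Hamsters (groups of 15, placebo 25-30) were dosed orally by gavage twice daily (drug suspended in 0.4% CMC) after bilateral intraperitoneal challenge with 65 PFU. Five per group were killed on day 7. Liver homogenate or serum was serially diluted onto triplicate B-SC-1 wells, CPE was read at 6-8 days, and the 50% endpoint was taken. Range was 2.8-9.5 log10 CCID50/0.1 g or 0.1 ml, with undetectable assigned <2.8.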

Punta Toro virus [7] = assay: Antiviral activity against Punta Toro virus Adames infected Syrian golden hamster assessed as mean serum ALT levels at 30 mg/kg, po twice daily administered 4 hrs before viral challenge measured on day 4 of viral infection; type: functional
Procedure, shortened: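 Hamsters were challenged subcutaneously with 50 PFU and dosed twice daily by oral gavage in 0.4% CMC. Five per group were sacrificed on day 3 or 4. Livers were scored 0-4 for icterus, and serum ALT was measured by kinetic assay against three sham-infected baseline animals.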

Punta Toro virus [8] = assay: Antiviral activity against 5000 PFU Punta Toro virus Adames infected C57BL/6 mouse assessed as mean day of death at 30 mg/kg, po twice daily for 5 days administered 24 hrs post viral challenge; type: functional
Procedure, shortened: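 PTV was inoculated subcutaneously into mice in groups of 15 (25–30 placebo). Dosing was by oral gavage twice daily for 5–7 days, with T-705 suspended in 0.4% CMC and ribavirin in saline. Remaining animals were observed 21–28 days for survival and day of death. Test doses had first been checked for tolerance in uninfected animals.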

Pichinde virus [9] = assay: Antiviral activity against Pichinde virus An 4763 infected Syrian golden hamster assessed as mean viral titer per 0.1 g of liver at 50 mg/kg, po twice daily for 7 days administered 24 hrs post viral-challenge measured on day 7 of viral infection; type: functional; procedure, shortened: as §2
Tacaribe virus = assay: Antiviral activity against Tacaribe virus TRVL11573 in Vero cells assessed as inhibition of virus-induced visual cytopathic effect after 7 to 8 days; type: functional, organism-based; details: Mammarenavirus tacaribeense
Procedure, shortened: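 Subconfluent (50-70%) Vero cells were infected with virus in 2% FBS medium at the CCID50 giving maximal CPE. Half-log drug dilutions were added at infection. EC50 was obtained by regression analysis.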

Pichinde virus [10] = assay: Antiviral activity against Pichinde virus An 4763 infected Syrian golden hamster assessed as mean serum ALT levels at 20 mg/kg, po twice daily for 7 days administered 72 hrs post viral-challenge measured on day 7 of viral infection; type: functional
Procedure, shortened: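 Hamsters were challenged intraperitoneally (bilateral, 65 PFU) and given twice-daily oral gavage doses (0.4% CMC vehicle). Five per group were sacrificed on day 7 and serum was collected. Serum ALT activity was measured by kinetic assay. Three sham-infected animals set the baselines.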

Punta Toro virus [11] = assay: Antiviral activity against 500 PFU Punta Toro virus Adames infected C57BL/6 mouse assessed as mean viral titer per 0.1 mL of serum at 10 mg/kg, po twice daily administered 24 hrs post viral challenge measured on day 3 of viral infection; type: functional
Procedure, shortened: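 Mice were infected subcutaneously with PTV and dosed by oral gavage twice daily; 5 per group (10 placebo) were killed on day 3 or 4. Liver homogenate or serum was serially diluted onto triplicate LLC-MK2 monolayers, and CPE was read 6–8 days later. 50% endpoints gave log10 CCID50 per 0.1 g liver or 0.1 ml serum. Detection range was 2.8–9.5; undetectable samples were assigned <2.8.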

Punta Toro virus [12] = assay: Antiviral activity against Punta Toro virus Adames infected Syrian golden hamster assessed as mean day of death at 30 mg/kg, po twice daily for 6 days administered 4 hrs before viral challenge; type: functional
Procedure, shortened: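 Hamsters (groups of 15, placebo 25-30) were challenged subcutaneously with 50 PFU and dosed twice daily by oral gavage in 0.4% CMC vehicle.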

Pichinde virus [13] = assay: Antiviral activity against Pichinde virus An 4763 infected Syrian golden hamster assessed as mean viral titer per 0.1 mL of serum at 20 mg/kg, po twice daily for 7 days administered 24 hrs post viral-challenge; type: functional; procedure, shortened: as §2
Pichinde virus [14] = assay: Antiviral activity against Pichinde virus An 4763 infected Syrian golden hamster assessed as mean viral titer per 0.1 g of liver at 20 mg/kg, po twice daily for 7 days administered 72 hrs post viral-challenge measured on day 7 of viral infection; type: functional; procedure, shortened: as §2
Pichinde virus [15] = assay: Antiviral activity against Pichinde virus An 4763 infected Syrian golden hamster assessed as mean viral titer per 0.1 g of liver at 20 mg/kg, po twice daily for 7 days administered 24 hrs post viral-challenge measured on day 7 of viral infection; type: functional; procedure, shortened: as §2
Punta Toro virus [16] = assay: Antiviral activity against 50 PFU Punta Toro virus Adames infected C57BL/6 mouse assessed as survival at 30 mg/kg, po twice daily for 5 days administered 24 hrs post viral challenge; type: functional, organism-based; parameters: dose 30 mg/kg
Procedure, shortened: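 Groups of 15 mice (25–30 placebo) were inoculated subcutaneously with PTV. Drug in 0.4% carboxymethylcellulose was given by oral gavage twice daily.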

| SMILES | Activity (Pichinde virus [1]) | Activity (Pichinde virus [2]) [days] | Activity (Punta Toro virus [3]) [%] | Activity (Punta Toro virus [4]) [IU/L] | Activity (Pichinde virus [5]) [days] | log10CCID50 (Pichinde virus [6]) | Activity (Punta Toro virus [7]) [IU/L] | Activity (Punta Toro virus [8]) [days] | log10CCID50 (Pichinde virus [9]) | EC50 (Tacaribe virus) [µM] | Activity (Pichinde virus [10]) [IU/L] | log10CCID50 (Punta Toro virus [11]) | Activity (Punta Toro virus [12]) [days] | log10CCID50 (Pichinde virus [13]) | log10CCID50 (Pichinde virus [14]) | log10CCID50 (Pichinde virus [15]) | Activity (Punta Toro virus [16]) |
| --- | --- | --- | --- | --- | --- | --- | --- | --- | --- | --- | --- | --- | --- | --- | --- | --- | --- |
| NC(=O)c1nc(F)cnc1O [FAVIPIRAVIR] | Active | 9.5 | 80 | 2274 | 8.1 | 6.8 | 25 | 5 | 5.7 | 6 | 1890 | 7.1 | 6 | >9 | >8.6 | >8.4 | Active |
| NC(=O)c1ncn([C@@H]2O[C@H](CO)[C@@H](O)[C@H]2O)n1 [RIBAVIRIN] | Active | 18 | 100 | 1515 | 18.3 | 6.5 | 13 | 5 | 4.2 | 10 | 67 | 6.7 | 13.3 | <5.1 | 6.8 | 6 | Active |
